Among the data in ChEMBL document CHEMBL1145555, “Combination of virtual screening and high throughput gene profiling for identification of novel liver X receptor modulators” (2008) are Activity values, retold here.

In experiment [1] the test system is THP-1. The experiment is described as follows: Induction of ACTB gene expression in human THP1 cells at 10 uM by array plate mRNA assay. The experiment is classed as functional. The essentials: (§1)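 Multiplex quantitative nuclease protection assay (ArrayPlate mRNA) of LXR-regulated genes, run at the same time as housekeeping genes. Compounds were tested at 10 µM alongside a negative control compound. CV% generally below 20%.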

The test system of experiment [2] is THP-1. The experiment is described as follows: Induction of NR1H2 gene expression in human THP1 cells at 10 uM by array plate mRNA assay. The experiment is classed as functional. The essentials: as §1
Experiment [3] deals with THP-1. The experiment is described as follows: Induction of FASN gene expression in human THP1 cells at 10 uM by array plate mRNA assay. Format: functional. In a few lines:
as §1

The test system of experiment [4] is THP-1. The experiment is described as follows: Induction of TBP gene expression in human THP1 cells at 10 uM using by array plate mRNA assay. Format: functional. The essentials:
as §1

Experiment [5] relates to THP-1. The experiment is described as follows: Induction of IL6 gene expression in human THP1 cells at 10 uM by array plate mRNA assay. Format: functional. The essentials: as §1
The subject of experiment [6] is THP-1. The experiment is described as follows: Induction of Cox2 gene expression in human THP1 cells at 10 uM by array plate mRNA assay. Format: functional. The essentials:
as §1

Experiment [7] concerns THP-1. The experiment is described as follows: Induction of B2M gene expression in human THP1 cells at 10 uM by array plate mRNA assay. Format: functional. In a few lines: as §1
The subject of experiment [8] is THP-1. The experiment is described as follows: Induction of ABCA1 gene expression in human THP1 cells at 10 uM by array plate mRNA assay. The experiment is classed as functional. In a few lines:
as §1

Experiment [9] concerns THP-1. The experiment is described as follows: Induction of APOE gene expression in human THP1 cells at 10 uM by array plate mRNA assay. Format: functional. The essentials:
as §1

The subject of experiment [10] is THP-1. The experiment is described as follows: Induction of SREBP1c gene expression in human THP1 cells at 10 uM by array plate mRNA assay. Format: functional. The essentials: as §1
Experiment [11] relates to THP-1. The experiment is described as follows: Induction of HDS11B1 gene expression in human THP1 cells at 10 uM using Array plate mRNA assay. Format: functional. In a few lines: as §1
The subject of experiment [12] is THP-1. The experiment is described as follows: Induction of SCD1 gene expression in human THP1 cells at 10 uM by array plate mRNA assay. The experiment is classed as functional. The essentials: as §1
In experiment [13] the test system is THP-1. The experiment is described as follows: Induction of LXRalpha gene expression in human THP1 cells at 10 uM by array plate mRNA assay. The experiment is classed as functional. The essentials:
as §1

Experiment [14] has as its system THP-1. The experiment is described as follows: Induction of ABCG1 gene expression in human THP1 cells at 10 uM by array plate mRNA assay. Format: functional. The essentials:
as §1

The target of experiment [15] is T1, Oxysterols receptor LXR-alpha (Homo sapiens) (UniProt Q13133).
T1 sequence (whole entry): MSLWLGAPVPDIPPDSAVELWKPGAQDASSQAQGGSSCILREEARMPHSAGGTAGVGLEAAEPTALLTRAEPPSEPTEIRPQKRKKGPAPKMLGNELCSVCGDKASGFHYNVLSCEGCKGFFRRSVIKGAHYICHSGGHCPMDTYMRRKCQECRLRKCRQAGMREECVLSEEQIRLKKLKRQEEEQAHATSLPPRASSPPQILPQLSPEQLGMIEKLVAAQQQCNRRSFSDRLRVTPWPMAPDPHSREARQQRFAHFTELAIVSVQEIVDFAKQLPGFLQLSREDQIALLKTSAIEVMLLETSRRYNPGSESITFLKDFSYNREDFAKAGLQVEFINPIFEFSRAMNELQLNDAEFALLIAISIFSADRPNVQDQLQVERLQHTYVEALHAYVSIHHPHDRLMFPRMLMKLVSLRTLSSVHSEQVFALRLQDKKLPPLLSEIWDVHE
The experiment is described as follows: Agonist activity at human LXRalpha by SRC1 cofactor recruitment assay. The experiment is classed as functional. In a few lines: (§2)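 HTRF coactivator recruitment: His-tagged human LBD (LXRα 2 nM or LXRβ 1 nM) incubated with compound, 20 nM biotin-SRC1 peptide, 5 nM streptavidin-allophycocyanin and Eu-anti-His antibody (1 nM for α, 0.5 nM for β). Incubated 1 h at room temperature with shaking. EC50 taken from the 665/615 nm time-resolved fluorescence ratio.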

Experiment [16] has as its system THP-1. The experiment is described as follows: Induction of cholesterol efflux in human THP1 cells. The experiment is classed as functional, cell-based. The essentials:
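THP-1 cells differentiated to macrophages with 200 nM PMA for 30 h. Labelled 18 h with 0.6 µCi [1,2-3H]cholesterol plus 16 µg/mL acLDL and PMA. Treated with compound 6 h in serum-free medium with 2 mg/mL BSA, then 18 h more with 5 µg/mL apoA-I plus compound. Supernatant radioactivity expressed as fold over vehicle. Mean of triplicates, single experiment.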

Experiment [17] deals with T2, Oxysterols receptor LXR-beta (Homo sapiens) (UniProt P55055).
T2 sequence (whole entry): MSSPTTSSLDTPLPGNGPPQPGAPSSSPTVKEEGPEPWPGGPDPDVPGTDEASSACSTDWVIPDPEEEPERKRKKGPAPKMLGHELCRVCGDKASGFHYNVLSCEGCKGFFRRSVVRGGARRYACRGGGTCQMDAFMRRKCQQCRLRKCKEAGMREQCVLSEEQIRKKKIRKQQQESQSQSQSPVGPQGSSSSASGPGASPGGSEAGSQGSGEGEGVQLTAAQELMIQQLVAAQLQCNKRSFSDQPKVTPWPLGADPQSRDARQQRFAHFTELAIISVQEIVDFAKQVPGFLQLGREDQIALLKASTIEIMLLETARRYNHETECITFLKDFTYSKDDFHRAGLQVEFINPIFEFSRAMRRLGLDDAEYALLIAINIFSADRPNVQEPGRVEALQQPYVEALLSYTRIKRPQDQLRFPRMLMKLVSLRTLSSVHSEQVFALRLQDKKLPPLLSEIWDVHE
The experiment is described as follows: Agonist activity at human LXRbeta by SRC1 cofactor recruitment assay. Format: functional. The essentials: as §2

For another experiment, the system named is HepG2. The experiment is described as follows: Induction of lipogenesis in human HepG2 cells after 24 hrs. Format: functional, cell-based. The essentials: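 HepG2 cells pretreated with compound or vehicle for 24 h, then given 1 µCi [14C]glycerol for a further 48 h. Cellular triglycerides extracted, resolved by TLC and quantified by phosphorimaging. Reported as fold induction over vehicle. Mean of triplicates, single experiment.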

Calls of active or inactive are those of the source. The rule behind the calls is not given here.

`O=S(=O)(c1ccccc1)N(CC(F)(F)F)c1ccc(C(O)(C(F)(F)F)C(F)(F)F)cc1` [T091317]: the Activity worked out at 0.93 in the experiment with THP-1 [1]; 1.17 with THP-1 [2]; 2.59 in the experiment with THP-1 [3]; 1.05 in the experiment with THP-1 [4]; 1.78 in the experiment with THP-1 [5]; 0.93 with THP-1 [6]. For the same molecule, the Activity with THP-1 [7] came to 1.17; in the experiment on THP-1 [8], 5.9; in the experiment with THP-1 [9] it was 4.2; with THP-1 [10], 4.09; in the experiment with THP-1 [11], 1.26; in the experiment on THP-1 [12], 8.16. Further, the figures for the Activity in the experiment with THP-1 [13] and in the experiment on THP-1 [14] were 4.56 and 15.05, respectively.
Consider `O=C(O)Cc1cccc(OCCCN(Cc2cccc(C(F)(F)F)c2Cl)CC(c2ccccc2)c2ccccc2)c1`, for which the Activity in the experiment on THP-1 [1] came out at 0.89; with THP-1 [2], 1.22; with THP-1 [3], 3.77; with THP-1 [4], 1.25; in the experiment on THP-1 [5] it was 1.02; in the experiment with THP-1 [6], 1.2. Besides, the Activity with THP-1 [7] is 1.18; with THP-1 [8], 10.04; in the experiment with THP-1 [9], 4.13; with THP-1 [10], 5.28; in the experiment with THP-1 [11], 0.8; with THP-1 [12], 12.82. Besides, the Activity in the experiment with THP-1 [13] was 4.7; with THP-1 [14] it was 24.92.
Consider `C[C@@H]1C2Cc3ccc(O)cc3[C@]1(C)CCCN2CCc1ccccc1`, for which the Activity in the experiment with THP-1 [1] is reported as 0.93; in the experiment with THP-1 [2], 1.16; in the experiment with THP-1 [3], 1.75; in the experiment with THP-1 [4] it was 1.19; in the experiment with THP-1 [5], 0.91; in the experiment on THP-1 [6] it was 1.2. Moreover, the Activity with THP-1 [7] worked out at 1.05; in the experiment with THP-1 [8] it was 4.53; in the experiment on THP-1 [9] it was 3.34; in the experiment on THP-1 [10] it was 4.05; in the experiment on THP-1 [11], 1.43; with THP-1 [12], 4.76. In addition, the Activity in the experiment with THP-1 [13] amounted to 3.93; in the experiment with THP-1 [14] it was 13.56. For the same molecule, the outcome (in experiment [15]; with THP-1 [16]; in experiment [17]; with HepG2) was Active.
Consider `C[C@H](CC[C@@H]1OC1(C)C)[C@H]1CC[C@H]2[C@@H]3CC=C4C[C@@H](O)CC[C@]4(C)[C@H]3CC[C@]12C` [24(S),25-EPOXYCHOLESTEROL], for which the Activity in the experiment on THP-1 [1] is given as 0.9; in the experiment with THP-1 [2] it was 1.09; with THP-1 [3], 0.89; in the experiment with THP-1 [4] it was 0.99; in the experiment on THP-1 [5] it was 0.82; with THP-1 [6] it was 1.35. For the same molecule, the Activity in the experiment with THP-1 [7] was determined as 1.25; in the experiment on THP-1 [8], 5.59; with THP-1 [9], 2.61; with THP-1 [10], 2.05; in the experiment with THP-1 [11], 0.79; in the experiment on THP-1 [12], 1.17. Moreover, the Activity with THP-1 [13] was determined as 3.41; in the experiment with THP-1 [14] it was 9.91.
